Assay results: ChEMBL document CHEMBL3272314, “Sturcture-activity relationship of daunorubicin and its peptide derivatives” (J Med Chem, 1976)
Activity calls are given as the source filed them. The rule behind the calls is not given here.

Tests used:
Salmonidae [1] = experiment: Binding affinity to salmon sperm DNA assessed as first order dissociation rate at pH 6.2 by stop-flow technique in presence of 21 mM Na+ ionic strength
Outline: (§1)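 Salmon sperm DNA–drug complex preformed without SDS at 6 μM drug and 0.36 mM DNA P/l. Dissociation was started by mixing with 0.2% SDS and followed at 480 nm by stop-flow at 15°C. Buffers were 10 mM MES at pH 6.2 and 1 mM PIPES at pH 7.8, with Na+ set by NaCl. First-order k (sec⁻¹) was taken from rate plots over ≥2.5 half-lives.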

Salmonidae [2] = experiment: Binding affinity to salmon sperm DNA assessed as first order dissociation rate at pH 7.8 by stop-flow technique in presence of 1 mM Na+ ionic strength; outline: as §1
[3] = Retardation factor of the compound in 10% methanol-chloroform by TLC; assay type: physicochemical
Salmonidae [4] = experiment: Binding affinity to salmon sperm DNA assessed as first order dissociation rate at pH 7.8 by stop-flow technique in presence of 21 mM Na+ ionic strength; outline: as §1
Salmonidae [5] = experiment: Binding affinity to salmon sperm DNA assessed as first order dissociation rate at pH 7.8 by stop-flow technique in presence of 201 mM Na+ ionic strength; outline: as §1
[6] = Dissociation constant, pKa of the compound; assay type: physicochemical
[7] = target: Bacterial DNA-directed RNA polymerase (Bacteria) (UniProt P0A8V2+P0A7Z4+P0A8T7+P0A800); experiment: Inhibition of Escherichia coli DNA-dependent RNA polymerase assessed as [3H]UMP incorporation into RNA using calf thymus DNA at 0.12 mM by liquid scintillation counting; assay type: protein-complex assay
Sequence of Bacterial DNA-directed RNA polymerase (Bacteria) (P0A7Z4 whole entry partner): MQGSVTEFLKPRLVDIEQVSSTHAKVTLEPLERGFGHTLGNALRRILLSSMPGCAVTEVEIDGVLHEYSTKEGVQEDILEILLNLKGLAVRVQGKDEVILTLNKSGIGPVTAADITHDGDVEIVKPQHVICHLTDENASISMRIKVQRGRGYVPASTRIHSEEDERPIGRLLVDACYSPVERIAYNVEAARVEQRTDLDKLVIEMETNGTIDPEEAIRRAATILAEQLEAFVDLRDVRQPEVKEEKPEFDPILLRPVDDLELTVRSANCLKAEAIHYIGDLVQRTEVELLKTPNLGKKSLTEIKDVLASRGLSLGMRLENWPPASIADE
Sequence of Bacterial DNA-directed RNA polymerase (Bacteria) (P0A800 2-91 partner limits assumed): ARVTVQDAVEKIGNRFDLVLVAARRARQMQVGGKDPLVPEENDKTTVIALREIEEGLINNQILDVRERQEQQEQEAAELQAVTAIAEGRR
Sequence of Bacterial DNA-directed RNA polymerase (Bacteria) (P0A8T7 whole entry partner): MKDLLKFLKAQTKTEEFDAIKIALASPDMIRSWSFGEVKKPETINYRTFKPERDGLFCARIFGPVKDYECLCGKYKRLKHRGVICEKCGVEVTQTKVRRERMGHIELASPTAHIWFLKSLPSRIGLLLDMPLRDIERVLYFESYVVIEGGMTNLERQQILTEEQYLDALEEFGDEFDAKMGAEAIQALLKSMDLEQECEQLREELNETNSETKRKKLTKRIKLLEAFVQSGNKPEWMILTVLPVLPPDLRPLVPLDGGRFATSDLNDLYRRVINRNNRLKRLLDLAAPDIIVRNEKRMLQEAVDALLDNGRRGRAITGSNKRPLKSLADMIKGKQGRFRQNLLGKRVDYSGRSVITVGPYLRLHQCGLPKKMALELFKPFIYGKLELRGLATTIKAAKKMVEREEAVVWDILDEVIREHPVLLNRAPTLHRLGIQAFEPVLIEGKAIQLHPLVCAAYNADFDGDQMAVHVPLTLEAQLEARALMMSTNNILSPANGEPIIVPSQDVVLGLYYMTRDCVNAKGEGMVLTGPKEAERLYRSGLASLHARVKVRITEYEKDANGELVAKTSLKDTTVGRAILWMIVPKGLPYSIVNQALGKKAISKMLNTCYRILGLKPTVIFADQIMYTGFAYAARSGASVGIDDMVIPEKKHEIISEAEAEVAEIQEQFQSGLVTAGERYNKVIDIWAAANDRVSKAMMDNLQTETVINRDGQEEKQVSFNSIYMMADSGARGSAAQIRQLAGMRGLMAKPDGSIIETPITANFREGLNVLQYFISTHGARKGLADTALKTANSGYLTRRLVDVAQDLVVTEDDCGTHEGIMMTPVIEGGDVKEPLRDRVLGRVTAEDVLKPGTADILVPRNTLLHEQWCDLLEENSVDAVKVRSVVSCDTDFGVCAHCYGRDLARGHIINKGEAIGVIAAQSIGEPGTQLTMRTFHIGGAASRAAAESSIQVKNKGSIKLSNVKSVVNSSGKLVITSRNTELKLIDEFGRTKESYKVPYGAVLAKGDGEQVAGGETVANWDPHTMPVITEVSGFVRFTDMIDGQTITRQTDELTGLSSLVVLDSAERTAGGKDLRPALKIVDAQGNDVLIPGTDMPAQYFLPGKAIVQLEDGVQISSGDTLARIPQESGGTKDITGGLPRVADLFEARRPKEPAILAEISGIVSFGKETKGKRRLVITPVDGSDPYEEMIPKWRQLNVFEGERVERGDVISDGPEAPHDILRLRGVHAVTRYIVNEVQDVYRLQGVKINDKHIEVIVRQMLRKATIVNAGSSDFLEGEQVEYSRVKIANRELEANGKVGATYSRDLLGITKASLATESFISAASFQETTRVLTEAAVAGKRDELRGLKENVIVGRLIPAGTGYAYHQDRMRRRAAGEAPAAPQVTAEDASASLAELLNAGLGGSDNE
Sequence of Bacterial DNA-directed RNA polymerase (Bacteria) (P0A8V2 whole entry): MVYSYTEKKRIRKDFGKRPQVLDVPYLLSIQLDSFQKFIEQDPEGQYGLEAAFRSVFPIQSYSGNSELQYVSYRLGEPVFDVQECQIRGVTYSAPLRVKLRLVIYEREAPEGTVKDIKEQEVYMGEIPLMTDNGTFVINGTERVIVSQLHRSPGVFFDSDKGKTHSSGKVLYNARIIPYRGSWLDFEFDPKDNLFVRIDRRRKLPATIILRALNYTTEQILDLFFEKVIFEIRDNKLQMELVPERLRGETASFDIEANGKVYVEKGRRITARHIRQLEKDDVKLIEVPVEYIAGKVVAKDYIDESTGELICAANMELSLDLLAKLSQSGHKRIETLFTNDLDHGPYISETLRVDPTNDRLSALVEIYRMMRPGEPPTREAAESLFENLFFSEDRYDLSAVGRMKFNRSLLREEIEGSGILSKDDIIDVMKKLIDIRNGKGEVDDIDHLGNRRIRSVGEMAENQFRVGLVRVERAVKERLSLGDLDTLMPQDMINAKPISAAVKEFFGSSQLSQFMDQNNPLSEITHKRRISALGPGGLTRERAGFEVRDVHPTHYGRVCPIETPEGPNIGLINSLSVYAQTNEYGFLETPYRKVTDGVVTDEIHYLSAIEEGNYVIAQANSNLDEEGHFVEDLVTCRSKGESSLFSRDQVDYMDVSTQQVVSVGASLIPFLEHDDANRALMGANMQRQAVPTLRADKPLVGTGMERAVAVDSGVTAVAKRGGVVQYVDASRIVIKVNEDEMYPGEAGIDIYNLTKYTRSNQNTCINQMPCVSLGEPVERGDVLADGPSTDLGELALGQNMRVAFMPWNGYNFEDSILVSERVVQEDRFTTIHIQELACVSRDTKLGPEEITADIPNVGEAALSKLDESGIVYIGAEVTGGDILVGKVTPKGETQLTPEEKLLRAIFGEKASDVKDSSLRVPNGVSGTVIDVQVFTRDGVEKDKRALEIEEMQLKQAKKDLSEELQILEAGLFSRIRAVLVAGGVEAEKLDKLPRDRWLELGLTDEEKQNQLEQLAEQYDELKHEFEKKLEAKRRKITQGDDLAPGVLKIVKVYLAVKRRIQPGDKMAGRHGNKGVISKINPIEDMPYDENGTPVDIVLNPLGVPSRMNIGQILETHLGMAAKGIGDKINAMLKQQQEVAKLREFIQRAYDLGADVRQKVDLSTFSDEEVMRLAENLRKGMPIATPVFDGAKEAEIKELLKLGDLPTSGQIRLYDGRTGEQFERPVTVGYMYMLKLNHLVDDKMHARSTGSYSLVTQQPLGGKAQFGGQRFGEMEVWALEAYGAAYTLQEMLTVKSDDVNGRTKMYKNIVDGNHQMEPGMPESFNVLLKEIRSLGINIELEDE
Outline: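 E. coli RNA polymerase purified through a high-salt glycerol gradient step, 87 units/ml. Mix: 56 mM Tris-HCl pH 7.8, 1.6 mM MnCl2, 150 mM KCl, 1.6 mM β-mercaptoethanol, 0.6 mM each GTP/ATP/CTP, 0.15 mM [5-3H]-UTP, 0.12 mM P/l calf thymus DNA, drug at 0.12 mM. Started with enzyme at 37°C and sampled over time. TCA-insoluble RNA collected on filters and scintillation counted.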

Salmonidae [8] = experiment: Binding affinity to salmon sperm DNA assessed as first order dissociation rate at pH 6.2 by stop-flow technique in presence of 5 mM Na+ ionic strength; outline: as §1
P388 = experiment: Antitumor activity against mouse P388 cells allografted in mouse assessed as tumor growth inhibition at 0.25 to 10 mg/kg; assay type: functional, organism-based
Outline: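 Screened by the NCI Drug Research and Development Branch against P388 lymphocytic leukemia in mice. Dosing was daily at 0.25-10.0 mg/kg, given by peritoneal injection in water.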

[9] = Solubility of the compound in H2O at pH >7; assay type: physicochemical
[10] = Dissociation constant, pKa of the compound in 20% EtOH/H2O; assay type: physicochemical

| Compound | K (Salmonidae [1]) | K (Salmonidae [2]) | Rf [3] | K (Salmonidae [4]) | K (Salmonidae [5]) | pKa [6] | inhibition [7] | K (Salmonidae [8]) | TGI (P388) | solubility [9] | pKa [10] |
| --- | --- | --- | --- | --- | --- | --- | --- | --- | --- | --- | --- |
| COc1cccc2c1C(=O)c1c(O)c3c(c(O)c1C2=O)C[C@@](O)(C(C)=O)C[C@@H]3O[C@H]1C[C@H](N)[C@H](O)[C@H](C)O1.Cl [DAUNORUBICIN HYDROCHLORIDE] | 0.98 s⁻¹ | 1.37 s⁻¹ | 0.17 | 1.57 s⁻¹ | 2.88 s⁻¹ | 8.99 | Active | 0.98 s⁻¹ | Active | – | – |
| COc1cccc2c1C(=O)c1c(O)c3c(c(O)c1C2=O)C[C@@](O)(C(C)=O)C[C@@H]3O[C@H]1C[C@H](NC(=O)CN(C)C)[C@H](O)[C@H](C)O1 | – | – | 0.68 | – | – | 7.35 | Active | – | Active | – | – |
| COc1cccc2c1C(=O)c1c(O)c3c(c(O)c1C2=O)C[C@@](O)(C(C)=O)C[C@@H]3O[C@H]1C[C@H](NC(=O)CNC(=O)CN(C)C)[C@H](O)[C@H](C)O1 | – | – | – | – | – | 7.39 | Active | – | Active | – | – |
| CCCN(CCC)CC(=O)N[C@H]1C[C@H](O[C@H]2C[C@](O)(C(C)=O)Cc3c(O)c4c(c(O)c32)C(=O)c2c(OC)cccc2C4=O)O[C@@H](C)[C@H]1O | – | – | – | – | – | – | – | – | inactive | Insoluble | 7.2 |
